Laboratory results reported in ChEMBL document CHEMBL3124863, “Structural modifications of neuroprotective anti-Parkinsonian (-)-N6-(2-(4-(biphenyl-4-yl)piperazin-1-yl)-ethyl)-N6-propyl-4,5,6,7-tetrahydrobenzo[d]thiazole-2,6-diamine (D-264): an effort toward the improvement of in vivo efficacy of the parent molecule” (J Med Chem, 2014).
pEC50, pKi: −log10 of the molar value. Activity calls are given as the source filed them. No cut-off for these calls is given here.

Key:
[1] = species on record: Rattus norvegicus; experiment: Selectivity ratio of Ki for rat dopamine D2L receptor to Ki for rat dopamine D3 receptor
How it was run: (§1)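 Inhibition of [3H]spiroperidol (16.2 Ci/mmol) binding to rat D2 or D3 receptors expressed in HEK-293 cells. Buffer contains 0.9% NaCl; "high [radioligand]" protocol. IC50 converted to Ki by Cheng–Prusoff. Means ± SEM of 3–6 experiments, each in triplicate.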

[2] = biological target: D(2) dopamine receptor (Rattus norvegicus, UniProt P61169); experiment: Displacement of [3H]spiroperidol from rat dopamine D2L receptor expressed in HEK293 cells; format: cell-based; how it was run: as §1
Sequence of D(2) dopamine receptor (Rattus norvegicus, UniProt P61169) (P61169 whole entry): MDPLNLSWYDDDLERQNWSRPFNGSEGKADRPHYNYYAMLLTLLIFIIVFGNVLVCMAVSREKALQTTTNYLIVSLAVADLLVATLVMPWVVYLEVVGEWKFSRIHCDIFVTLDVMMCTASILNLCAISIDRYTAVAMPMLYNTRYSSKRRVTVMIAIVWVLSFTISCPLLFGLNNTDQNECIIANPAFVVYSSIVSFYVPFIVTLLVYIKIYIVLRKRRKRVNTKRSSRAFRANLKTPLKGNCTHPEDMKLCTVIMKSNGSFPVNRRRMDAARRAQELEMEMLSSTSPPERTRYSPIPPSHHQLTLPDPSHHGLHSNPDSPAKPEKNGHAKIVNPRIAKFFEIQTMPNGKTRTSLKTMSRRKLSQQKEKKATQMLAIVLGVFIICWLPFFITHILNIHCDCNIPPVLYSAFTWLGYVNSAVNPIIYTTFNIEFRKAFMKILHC

[3] = biological target: D(3) dopamine receptor (Rattus norvegicus, UniProt P19020); experiment: Displacement of [3H]spiroperidol from rat dopamine D3 receptor expressed in HEK293 cells; format: cell-based; how it was run: as §1
Sequence of D(3) dopamine receptor (Rattus norvegicus, UniProt P19020) (P19020 whole entry): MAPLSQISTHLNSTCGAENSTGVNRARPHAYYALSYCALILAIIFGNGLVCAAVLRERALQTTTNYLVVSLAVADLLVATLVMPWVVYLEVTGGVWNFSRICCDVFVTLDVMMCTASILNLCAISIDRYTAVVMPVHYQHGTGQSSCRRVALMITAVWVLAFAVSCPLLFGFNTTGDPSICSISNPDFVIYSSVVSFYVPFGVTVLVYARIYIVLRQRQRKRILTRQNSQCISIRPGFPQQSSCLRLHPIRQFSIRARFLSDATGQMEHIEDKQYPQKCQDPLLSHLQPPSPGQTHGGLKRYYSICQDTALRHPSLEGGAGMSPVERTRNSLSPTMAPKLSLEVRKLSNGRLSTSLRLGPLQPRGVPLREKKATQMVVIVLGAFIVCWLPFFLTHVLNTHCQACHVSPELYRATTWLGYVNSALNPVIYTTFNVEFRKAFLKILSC

[4] = system: Radical scavenging activity; experiment: Antioxidant activity assessed as inhibition of DPPH free radical scavenging activity; format: functional
How it was run: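 Compounds in methanol (20–250 μM solutions) mixed 1:1 with 200 μM methanolic DPPH. Shaken 25 min at 30 °C, absorbance read at 517 nm. Methanol-only wells used for background; ascorbic acid as standard. % scavenging = (control A − sample A)/control A × 100.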

[5] = system: Rattus norvegicus; experiment: Antiparkinsonian activity in 6-OHDA-lesioned Sprague-Dawley rat assessed as stimulation of rotational activity at 2.5 umol/kg measured for 5 hrs in presence of haloperidol; format: functional, organism-based
[6] = system: Rattus norvegicus; experiment: Antiparkinsonian activity in Sprague-Dawley rat assessed as reversal of reserpine-induced akinesia at 5 umol/kg, ip administered in 10% beta-hydroxy cyclodextrin solution measured up to 400 mins; format: functional, organism-based
How it was run: (§2)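 Male Sprague–Dawley rats (220–225 g) given reserpine 5 mg/kg s.c. 18 h before test drug. After 1 h acclimatization, drug given at 5 μmol/kg (i.p., or s.c. for ropinirole). Horizontal activity counted by infrared beam breaks for 6 h in 30-min intervals, compared with reserpine controls. n = 4; ANOVA with Dunnett's test.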

[7] = system: MN9D; experiment: Neuroprotective activity in mouse MN9D cells assessed as protection against MPP+-induced toxicity pretreated for 1 hr followed by MPP+-challenge measured after 24 hrs by MTT assay; format: functional, cell-based
How it was run: (§3)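 MN9D mouse dopaminergic hybridoma cells seeded at 1 × 10^4 per well on poly-L-lysine and equilibrated 40 h. Pretreated 1 h with compound (0.001–20 μM), then cotreated with 100 μM MPP+ for 24 h at 37 °C. Viability by MTT (0.5 mg/mL final, 3 h), formazan in DMSO/methanol, A570–A690. Means ± SD of three experiments in 4–6 replicates; ANOVA with Tukey's test.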

[8] = system: Rattus norvegicus; experiment: Antiparkinsonian activity in Sprague-Dawley rat assessed as reversal of reserpine-induced akinesia at 5 umol/kg, ip administered in deionized water measured up to 400 mins; format: functional, organism-based; how it was run: as §2
[9] = system: Rattus norvegicus; experiment: Antiparkinsonian activity in 6-OHDA-lesioned Sprague-Dawley rat assessed as stimulation of rotational activity at 6.56 mg/kg, ip measured for 10 hrs; format: functional, organism-based; set-up: dose 6.56 mg/kg
How it was run: (§4)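 Male Sprague–Dawley rats (290–320 g) with a left medial forebrain bundle 6-OHDA lesion, confirmed by apomorphine challenge. Drug given i.p. in water/saline; vehicle controls. Contralateral (clockwise) rotations counted in a rotometry harness chamber in 30-min bins over up to 12 h. Doses 5 or 10 μmol/kg. Mean ± SEM of 3–4 rats; ANOVA with Dunnett's test.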

[10] = biological target: T1, D(2) dopamine receptor (Homo sapiens, UniProt P14416); experiment: Agonist activity at human dopamine D2 receptor expressed in CHO cells assessed as stimulation of [35S]GTPgammaS binding relative to dopamine
T1 sequence (P14416 whole entry): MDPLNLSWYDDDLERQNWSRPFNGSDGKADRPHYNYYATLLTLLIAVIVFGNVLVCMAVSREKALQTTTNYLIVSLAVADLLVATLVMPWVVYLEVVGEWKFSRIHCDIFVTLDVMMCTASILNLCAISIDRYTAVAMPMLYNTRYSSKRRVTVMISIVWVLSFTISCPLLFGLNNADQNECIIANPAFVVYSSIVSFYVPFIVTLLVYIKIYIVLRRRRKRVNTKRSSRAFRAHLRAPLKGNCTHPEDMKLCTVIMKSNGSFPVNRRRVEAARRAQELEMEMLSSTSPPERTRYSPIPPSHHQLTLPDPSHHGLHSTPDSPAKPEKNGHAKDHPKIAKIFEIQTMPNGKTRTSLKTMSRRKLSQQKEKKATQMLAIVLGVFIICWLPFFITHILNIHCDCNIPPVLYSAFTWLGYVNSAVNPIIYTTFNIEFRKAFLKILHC

[11] = system: Rattus norvegicus; experiment: Antiparkinsonian activity in 6-OHDA-lesioned ip dosed Sprague-Dawley rat assessed as stimulation of rotational activity measured up to 12 hrs; format: functional, organism-based; how it was run: as §4
[12] = biological target: D(3) dopamine receptor (Homo sapiens, UniProt P35462); experiment: Agonist activity at human dopamine D3 receptor expressed in CHO cells assessed as stimulation of [35S]GTPgammaS binding; format: functional, cell-based
Sequence of D(3) dopamine receptor (Homo sapiens, UniProt P35462) (P35462 whole entry): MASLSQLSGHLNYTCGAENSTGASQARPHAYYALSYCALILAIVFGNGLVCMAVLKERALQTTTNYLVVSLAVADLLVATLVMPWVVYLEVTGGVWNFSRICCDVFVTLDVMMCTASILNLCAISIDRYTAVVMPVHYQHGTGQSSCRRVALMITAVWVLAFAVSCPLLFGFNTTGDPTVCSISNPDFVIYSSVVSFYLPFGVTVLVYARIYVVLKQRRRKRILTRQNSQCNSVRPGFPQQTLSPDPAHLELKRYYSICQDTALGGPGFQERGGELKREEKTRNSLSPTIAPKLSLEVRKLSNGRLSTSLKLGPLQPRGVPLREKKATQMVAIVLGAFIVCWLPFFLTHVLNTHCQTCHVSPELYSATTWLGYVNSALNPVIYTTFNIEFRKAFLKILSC

[13] = species on record: Homo sapiens; experiment: Selectivity ratio of EC50 for human dopamine D2 receptor to EC50 for human dopamine D3 receptor
[14] = system: Rattus norvegicus; experiment: Antiparkinsonian activity in 6-OHDA-lesioned Sprague-Dawley rat assessed as stimulation of rotational activity at 3.28 mg/kg, ip measured for 7 hrs; format: functional, organism-based; set-up: dose 3.28 mg/kg; how it was run: as §4
[15] = biological target: T1, D(2) dopamine receptor; experiment: Agonist activity at human dopamine D2 receptor expressed in CHO cells assessed as stimulation of [35S]GTPgammaS binding
[16] = system: Rattus norvegicus; experiment: Antiparkinsonian activity in 6-OHDA-lesioned Sprague-Dawley rat assessed as stimulation of rotational activity measured as time required to reach peak effect at 6.56 mg/kg, ip; format: functional; conditions: route intraperitoneal; how it was run: as §4
[17] = system: MN9D; experiment: Neuroprotective activity in mouse MN9D cells assessed as protection against MPP+-induced toxicity at 0.001 to 20 uM pretreated for 1 hr followed by MPP+-challenge measured after 24 hrs by MTT assay; format: functional, cell-based; how it was run: as §3
[18] = system: Rattus norvegicus; experiment: Antiparkinsonian activity in Sprague-Dawley rat assessed as reversal of reserpine-induced akinesia at 5 umol/kg, sc administered in deionized water measured up to 400 mins; format: functional, organism-based; how it was run: as §2
[19] = system: Rattus norvegicus; experiment: Antiparkinsonian activity in 6-OHDA-lesioned Sprague-Dawley rat assessed as stimulation of rotational activity at 10 umol/kg measured up to 12 hrs; format: functional, organism-based; how it was run: as §4
[20] = biological target: T1, D(2) dopamine receptor; experiment: Agonist activity at human dopamine D2 receptor expressed in CHO cells assessed as stimulation of [35S]GTPgammaS binding relative to dopamine; format: functional, cell-based
How it was run: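 [35S]GTPγS (1250 Ci/mmol) binding stimulated in CHO cells expressing human D2. EC50 is the concentration giving half-maximal stimulation. […] Means ± SEM of 3–6 experiments, each in triplicate.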

[21] = system: Rattus norvegicus; experiment: Antiparkinsonian activity in 6-OHDA-lesioned Sprague-Dawley rat assessed as stimulation of rotational activity at 9.28 mg/kg, ip measured for 10 hrs; format: functional, organism-based; set-up: dose 9.28 mg/kg; how it was run: as §4
[22] = biological target: T1, D(2) dopamine receptor; experiment: Agonist activity at human dopamine D2 receptor expressed in CHO cells assessed as stimulation of [35S]GTPgammaS binding; format: functional, cell-based
How it was run: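 [35S]GTPγS (1250 Ci/mmol) binding stimulated in CHO cells expressing human D2. EC50 is the concentration giving half-maximal stimulation. Means ± SEM of 3–6 experiments, each in triplicate.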

[23] = system: Rattus norvegicus; experiment: Antiparkinsonian activity in 6-OHDA-lesioned Sprague-Dawley rat assessed as stimulation of rotational activity measured as time required to reach peak effect at 9.28 mg/kg, ip; format: functional; conditions: route intraperitoneal; how it was run: as §4
[24] = system: Rattus norvegicus; experiment: Antiparkinsonian activity in 6-OHDA-lesioned Sprague-Dawley rat assessed as stimulation of rotational activity at 4.64 mg/kg, ip measured for 7 hrs; format: functional, organism-based; set-up: dose 4.64 mg/kg; how it was run: as §4

CCCN(CCN1CCN(c2ccc(-c3ccc(O)cc3)cc2)CC1)C1CCc2nc(N)sc2C1 (racemic)
Ratio Ki [1]: 196
pKi [2]: 6.64
pKi [3]: 8.93

CCCN(CCN1CCN(c2ccc(-c3cccc(O)c3)cc2)CC1)C1CCc2nc(N)sc2C1 (racemic)
Ratio Ki [1]: 289
pKi [2]: 6.46
pKi [3]: 8.92

CCCN(CCN1CCN(c2ccc(-c3ccccc3)cc2)CC1)[C@H]1CCc2nc(N)sc2C1
inhibition [4]: Dose-dependent effect
Activity [5]: inactive
Activity [6]: Active
Activity [7]: Dose-dependent effect
Activity [8]: inactive

CCCN(CCN1CCN(c2ccc(-c3cccc(O)c3)cc2)CC1)[C@@H]1CCc2nc(N)sc2C1
Ratio Ki [1]: 76
pKi [2]: 5.82
pKi [3]: 7.71

CCCN(CCN1CCN(c2ccc(-c3cccc(O)c3)cc2)CC1)[C@H]1CCc2c(O)cccc2C1
Ratio Ki [1]: 36
inhibition [4]: Dose-dependent effect
pKi [2]: 7.56
pKi [3]: 9.11

CCCN(CCN1CCN(c2ccc(-c3ccccc3O)cc2)CC1)C1CCc2nc(N)sc2C1 (racemic)
Ratio Ki [1]: 115
pKi [2]: 6.68
pKi [3]: 8.74

CCCN(CCN1CCN(c2ccc(-c3cccc(OC)c3)cc2)CC1)[C@H]1CCc2nc(N)sc2C1
Activity [9]: Active
Ratio Ki [1]: 147
inhibition [4]: Dose-dependent effect
pKi [2]: 6.46
Emax [10]: 105%
Activity [11]: Dose-dependent effect
pEC50 [12]: 8.47
Ratio EC50 [13]: 10.8
Activity [8]: Active
Activity [14]: Active
pEC50 [15]: 7.43
pKi [3]: 8.63
Time [16]: 7.5 h
Activity [17]: inactive

CCCN(CCN1CCN(c2ccc(-c3cccc(O)c3)cc2)CC1)C1CCc2nc(N)ncc2C1 (racemic)
Ratio Ki [1]: 196
pKi [2]: 4.88
pKi [3]: 7.17

CCCN(CCN1CCN(C(=O)c2ccc(-c3ccccc3)cc2)CC1)C1CCc2nc(N)sc2C1 (racemic)
Ratio Ki [1]: 174
pKi [2]: 5.78
pKi [3]: 8.02

CCCN(CCN1CCN(c2ccc(-c3ccccc3)cc2O)CC1)C1CCc2nc(N)sc2C1 (racemic)
Ratio Ki [1]: 30
pKi [2]: 7.15
pKi [3]: 8.63

CCCN(CCN1CCN(c2ccc(-c3cccc(OC)c3)cc2)CC1)C1CCc2nc(N)sc2C1 (racemic)
Ratio Ki [1]: 220
pKi [2]: 6.33
pKi [3]: 8.68

CCCN(CCC)CCc1cccc2c1CC(=O)N2
Activity [18]: Active
inhibition [4]: Dose-dependent effect
Activity [19]: Active

CCCN(CCN1CCN(c2ccc(-c3ccc(OC)cc3)cc2)CC1)C1CCc2nc(N)sc2C1 (racemic)
Ratio Ki [1]: 151
pKi [2]: 6.67
pKi [3]: 8.85

CCCN(CCCCN1CCN(c2ccc(-c3cccc(O)c3)cc2)CC1)C1CCc2nc(N)sc2C1 (racemic)
Ratio Ki [1]: 60
pKi [2]: 6.25
pKi [3]: 8.03

CCCN(CCN1CCN(c2ccc(-c3cccc(O)c3)cc2)CC1)[C@H]1CCc2nc(N)sc2C1
Emax [20]: 116%
Activity [21]: Active
pEC50 [22]: 7.80
Time [23]: 7.5 h
Ratio Ki [1]: 213
inhibition [4]: Dose-dependent effect
Activity [24]: Active
pKi [2]: 6.43
Activity [11]: Dose-dependent effect
pEC50 [12]: 10.00
Activity [7]: Dose-dependent effect
Ratio EC50 [13]: 159
Activity [8]: Active
pKi [3]: 8.76

O=C1O[C@H]([C@@H](O)CO)C(O)=C1O
inhibition [4]: Dose-dependent effect

CCCN(CCN1CCN(c2ccc(-c3ccccc3OC)cc2)CC1)C1CCc2nc(N)sc2C1 (racemic)
Ratio Ki [1]: 78
pKi [2]: 6.56
pKi [3]: 8.45

CCCN(CCN1CCN(c2ccc(-c3ccccc3)cc2)CC1)C1CCc2nc(N)ncc2C1 (racemic)
Ratio Ki [1]: 201
pKi [2]: 6.13
pKi [3]: 8.44
